Source: PubChem BioAssay (The Scripps Research Institute Molecular Screening Center)
Hits are enriched below; roughly 4.7% of the tested compounds scored in any of these assays.
MC4R antagonist = MC4R antagonists of cAMP signaling, primary screen, cell-based, TR-FRET, antagonist arm of biased-ligand search; Melanocortin receptor 4 (Homo sapiens), P32245; MC4R-expressing cells, MTII-stimulated cAMP, LANCE TR-FRET; AID 540295, 2011; inhibition, % at 6.5 µM; hit rate 0.48% among 360,000;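 active means inhibition above its plate's cutoff, the mean of tested wells on that plate plus 3 SD, cut at about 29% in these data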;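 further: 0% = Melanotan II alone and 100% = Melanotan II plus saturating MCL0020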
Target sequence (P32245 whole entry, looked up): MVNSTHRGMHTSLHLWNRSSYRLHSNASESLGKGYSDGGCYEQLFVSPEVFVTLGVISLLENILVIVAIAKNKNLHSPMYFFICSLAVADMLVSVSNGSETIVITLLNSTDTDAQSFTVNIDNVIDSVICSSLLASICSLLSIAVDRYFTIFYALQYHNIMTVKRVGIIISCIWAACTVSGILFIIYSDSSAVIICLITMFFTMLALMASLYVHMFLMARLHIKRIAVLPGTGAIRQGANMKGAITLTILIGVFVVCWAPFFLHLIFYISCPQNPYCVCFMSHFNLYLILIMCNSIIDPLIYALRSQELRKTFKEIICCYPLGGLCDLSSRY
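material = U2OS cells stably expressing human melanocortin 4 receptor (MC4R) | also added = Melanotan II challenge | dosing = single nominal compound dose of 6.5 µM | detection = TR-FRET with Eu-cAMP and labeled anti-cAMP, 671 nm | replication = singlicate | timing = compound 30 min, challenge 1 h, detection 1 h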
MC4R ag barr = MC4R agonists recruiting beta-arrestin, primary screen, cell-based, luminescence, agonist arm of biased-ligand search; activation, % at 8.9 µM; U2OS MC4R beta-arrestin complementation; percent of melanotan II response, DMSO zero; hit rate 0.98% among 360,000;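 active means activation above a per-plate cutoff, the mean activation of sample wells on that plate plus 3 SD, cut at about 8% in these data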
GAA850 FXN act = FXN promoter activators, primary screen, cell-based, luciferase luminescence, HEK293 lucGAA850; HEK293 lucGAA850 FXN promoter luciferase reporter, 24 h; percent of 10 µM SAHA response; activation, % at 6 µM; hit rate 0.56% among 360,000; AID 540364, 2011;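 active means activation above the average of all compounds screened plus 3 SD, cutoff fixed separately per campaign, cut at about 7.5% in these data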;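 further: 0% = DMSO wells and 100% = 10 µM SAHA wells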
m5-HT2A agonist = mouse Htr2a agonists via beta-arrestin recruitment, primary screen, cell-based, luminescence. activation, % at 7.6 µM. hit rate 0.66% among 360,000. CHO-K1 mHTR2A beta-arrestin complementation; percent of 30 µM serotonin response. 5-hydroxytryptamine receptor 2A (Mus musculus), P35363;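 active means activation above a run cutoff, the mean activation of all tested compounds plus 3 SD, cut at about 14% in these data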;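 further: 0% = plate median of compound wells and 100% = 30 µM serotonin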
AHR activator = AHR activators, primary screen, cell-based, luminescence, luciferase reporter, human | Aryl hydrocarbon receptor (Homo sapiens), P35869 | AHR-responsive luciferase reporter cells | activation, % at 5 µM | hit rate 2.5% among 320,000 | AID 2796, 2010; in the data active means activation above about 47%;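 further: 0% = vehicle wells and 100% = reference agonist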
OPRM1 ag = OPRM1 agonists via beta-arrestin recruitment, confirmation, counter-screen for mouse HTR2A agonist project, cell-based, luminescence, single concentration | shares compounds with m5-HT2A agonist | hit rate 5.3% among 2,300 | AID 624380, 2012 | U2OS OPRM1 beta-arrestin PathHunter; DMSO 0%, DAMGO 9.3 µM 100% | activation, % at 9.3 µM;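 active means mean activation above the mean of DMSO-only wells plus 3 SD, cut at about 0.5% in these data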
m5-HT2A ag conf = mouse HTR2A agonists, beta-arrestin recruitment, confirmation, cell-based, luminescence, CHO-K1 PathHunter, triplicate. shares compounds with m5-HT2A agonist. DMSO 0%, 30 µM serotonin 100%. activation, % at 7.6 µM. hit rate 19% among 2,300. AID 624381, 2012;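 active means mean activation across triplicates above the hit threshold derived in the original primary screen, cut at about 15% in these data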
An asterisk follows results filed as active; x = no result shown.

SMILES | MC4R antagonist | MC4R ag barr | GAA850 FXN act | m5-HT2A agonist | AHR activator | OPRM1 ag | m5-HT2A ag conf
COCCNC(=O)C1(C)CCCN(CCS(=O)(=O)c2ccc(C)cc2)C1 (stereo not drawn) | 0 | 1 | 1 | 1 | x | x | x
Cc1cccc(NC(=O)CSc2nnc(-c3ccc(S(=O)(=O)N4CCOCC4)cc3)n2C)c1 | 2 | -2 | -2 | 29* | 0 | 0.8* | 1
COCC(=O)Nc1cc([N+](=O)[O-])ccc1OC | 7 | 0 | 3 | 44* | 5 | -1 | -5
O=C(Nc1ccc(F)cc1)C(c1cc2ccccc2o1)N1CCN(CC(=O)N2CCCC2)CC1 (stereo not drawn) | x | x | x | 27* | x | -1 | -5
CCOC(=O)c1c2c(n(Cc3ccccc3)c1C)C(=O)C(=O)c1ccccc1-2 | -7 | 2 | -12 | 15* | x | 1.8* | 9
O=C(NCc1ccccc1)C(C1CC1)n1c(-c2cccs2)nc2ccccc21 (stereo not drawn) | x | x | x | 1 | x | x | x
CC(=O)N1CCc2cc(C(=O)CN3CCC(C)CC3)ccc21 | 1 | -1 | 3 | 2 | -2 | x | x
Cc1c(Br)c([N+](=O)[O-])nn1CC(=O)Nc1ccccn1 | 6 | -1 | 2 | 4 | 6 | x | x
c1ccc(Cc2nnc(Sc3ccccc3)c3ccccc23)cc1 | 25 | -1 | 5 | 26* | -4 | 0 | 9
O=C(NCc1ccccc1)C(c1ccc(-c2ccccc2)cc1)N1CCN(CCN2CCOCC2)CC1 (stereo not drawn) | x | x | x | -4 | x | x | x
Nc1nc2ccccc2n1/N=C/c1cccnc1 | 9 | -1 | 2 | -1 | 32 | x | x
COc1ccc(C(=O)Nc2nc(CC(=O)NCCc3cccc(OC)c3)cs2)cc1 | 0 | -2 | 1 | 7 | 26 | x | x
CCOC1=C2[C@H](c3ccccc3)N(S(=O)(=O)c3ccc(C)cc3)[C@H](C(C)C)[C@H]2n2c(=O)n(-c3ccccc3)c(=O)n2C1 | x | x | x | -3 | x | x | x
N#Cc1ccc(Sc2ccccn2)c([N+](=O)[O-])c1 | -9 | -1 | 4 | 15* | -2 | 0 | -4
Nc1ccn([C@@H]2O[C@H](CNC(=O)[C@@H](Cc3cn(COCc4ccccc4)cn3)NC=O)[C@@H](O)[C@H]2O)c(=O)n1 | 3 | -2 | 0 | -5 | x | x | x
O=[N+]([O-])c1ccccc1N/N=C/c1cc2ccccc2nc1Cl | 15 | 2 | 1 | -1 | 23 | x | x
Cc1ccc(Cl)cc1N1CCN(C(=O)CCCn2c(=O)c3cccn3c3cccnc32)CC1 | -8 | 1 | 1 | -1 | 6 | x | x
Cc1ccn2cc(C(=O)N3CCCC(Nc4ccc(F)cc4)C3)nc2c1 (stereo not drawn) | 7 | -2 | 0 | 18* | 7 | -1 | 1
CC(C)(C)c1ccc(O)c(N=Cc2cc(Br)ccc2O)c1 | 0 | -1 | 1 | 49* | 29 | 0 | 2
COc1ccc2ccccc2c1CN1CCN(C(=O)c2ccco2)CC1 | 1 | -1 | 0 | 17* | 6 | 0 | 130*
O=C1C2C(c3cccc(/C=C/c4ccccc4)c3)CC=CC2C(c2ccc(C(F)(F)F)cc2)N1Cc1ccccc1 (stereo not drawn) | 2 | 0 | 1 | 17* | 1 | -1 | -5
C=CCn1c(SCC(=O)Nc2cccc(S(N)(=O)=O)c2)nc2sc(C)c(C)c2c1=O | -15 | 0 | 3 | -1 | 1 | x | x
C[C@H](CO)N1C[C@H](C)[C@@H](CN(C)Cc2cccc3c2OCCCO3)OCc2cnnn2CCCC1=O | 1 | 0 | 0 | 19* | x | 0 | -2
CCOC(=O)c1ccc(Oc2nc(OC)nc(N(C)C)n2)cc1 | 8 | -3 | -1 | 18* | 1 | -1 | 0
CCn1c(CNC(=O)COc2ccc(C(C)C)cc2)nnc1SCC(=O)Nc1ccccc1C(C)C | 14 | 3 | -1 | 18* | 0 | 0 | 2
SMILES | MC4R antagonist | MC4R ag barr | GAA850 FXN act | m5-HT2A agonist | AHR activator | OPRM1 ag | m5-HT2A ag conf
Cn1c(=O)c2[nH]c(C(O)c3ccc(Cl)cc3)nc2n(C)c1=O (stereo not drawn) | 8 | -1 | -1 | 2 | x | x | x
COC(=O)c1c(NC(NC(=O)c2ccccc2)(C(F)(F)F)C(F)(F)F)sc2c1CCN(C)C2 | 8 | -2 | 0 | -2 | -2 | x | x
O=C1C=C(c2ccccc2)C(=O)N1Nc1ccccc1 | 5 | 0 | 4 | -2 | 0 | x | x
CCc1ccccc1NC(=O)c1cc(S(=O)(=O)N2CCc3ccccc32)cn1C | 3 | 1 | -2 | 28* | 0 | 0.7* | -2
O=C(O)c1ccc(Sc2nnc(-c3cccc(Br)c3)o2)c([N+](=O)[O-])c1 | -11 | -2 | 0 | 1 | 0 | x | x
Cn1c(N)c(C(=O)Nc2c(Cl)cccc2Cl)sc1=S | 8 | 0 | 0 | 20* | -6 | 0 | 1
COc1ccc(CCN2CC(C(=O)NCCc3ccccn3)CCC2=O)cc1 (stereo not drawn) | 2 | -2 | -1 | 3 | -3 | x | x
Cc1cc(C)c2cc(C#N)c(NCCNC(=O)c3ccncc3)nc2c1 | x | x | x | -1 | x | x | x
Cc1cc(Cl)ccc1C(=O)C1CCCN(C(=O)c2cc(C(C)C)no2)C1 (stereo not drawn) | 6 | -1 | 1 | 46* | 5 | 0 | -5
O=C(c1ccco1)N1CCN(c2c(-c3ccccc3)c3cc(Cl)ccc3[nH]c2=O)CC1 | 24 | 5 | 2 | 52* | 5 | 1.3* | 24*
CCN(CC(=O)NC1CC1)S(=O)(=O)c1ccccc1 | 2 | -2 | 1 | 3 | 1 | x | x
COc1cc(NC(=O)c2ccc3c(SCC(=O)O)c4c(nc3c2)CCCC4)cc(OC)c1OC | -5 | -3 | 1 | 15* | -1 | -1 | -3
CCOc1ccc(N2CC(C(=O)NCCc3c[nH]c4ccc(OC)cc34)CC2=O)cc1 (stereo not drawn) | 4 | -1 | 0 | 18* | 5 | 0 | 3
